ChEMBL document CHEMBL3124806, “Imidazopyridine-fused [1,3]-diazepinones: synthesis and antiproliferative activity” (Eur J Med Chem, 2014)
Activity calls are given as the source filed them. The rule behind the calls is not given here.

Tests used:
[1] = target: Cyclin-dependent kinase 2 (Homo sapiens) (UniProt P24941); test: Inhibition of human CDK2 at 10 uM
Procedure, shortened: (§1)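 Kinase selectivity panel of 19 protein tyrosine kinases and 30 serine/threonine kinases, run by a contract lab (CEREP). Each compound was tested at a single dose of 10 μM in duplicate.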

[2] = target: Mitogen-activated protein kinase kinase kinase kinase 4 (Homo sapiens) (UniProt O95819); test: Inhibition of human HGK at 10 uM; procedure, shortened: as §1
Chain of Mitogen-activated protein kinase kinase kinase kinase 4 (Homo sapiens) (O95819 2-1239 limits assumed): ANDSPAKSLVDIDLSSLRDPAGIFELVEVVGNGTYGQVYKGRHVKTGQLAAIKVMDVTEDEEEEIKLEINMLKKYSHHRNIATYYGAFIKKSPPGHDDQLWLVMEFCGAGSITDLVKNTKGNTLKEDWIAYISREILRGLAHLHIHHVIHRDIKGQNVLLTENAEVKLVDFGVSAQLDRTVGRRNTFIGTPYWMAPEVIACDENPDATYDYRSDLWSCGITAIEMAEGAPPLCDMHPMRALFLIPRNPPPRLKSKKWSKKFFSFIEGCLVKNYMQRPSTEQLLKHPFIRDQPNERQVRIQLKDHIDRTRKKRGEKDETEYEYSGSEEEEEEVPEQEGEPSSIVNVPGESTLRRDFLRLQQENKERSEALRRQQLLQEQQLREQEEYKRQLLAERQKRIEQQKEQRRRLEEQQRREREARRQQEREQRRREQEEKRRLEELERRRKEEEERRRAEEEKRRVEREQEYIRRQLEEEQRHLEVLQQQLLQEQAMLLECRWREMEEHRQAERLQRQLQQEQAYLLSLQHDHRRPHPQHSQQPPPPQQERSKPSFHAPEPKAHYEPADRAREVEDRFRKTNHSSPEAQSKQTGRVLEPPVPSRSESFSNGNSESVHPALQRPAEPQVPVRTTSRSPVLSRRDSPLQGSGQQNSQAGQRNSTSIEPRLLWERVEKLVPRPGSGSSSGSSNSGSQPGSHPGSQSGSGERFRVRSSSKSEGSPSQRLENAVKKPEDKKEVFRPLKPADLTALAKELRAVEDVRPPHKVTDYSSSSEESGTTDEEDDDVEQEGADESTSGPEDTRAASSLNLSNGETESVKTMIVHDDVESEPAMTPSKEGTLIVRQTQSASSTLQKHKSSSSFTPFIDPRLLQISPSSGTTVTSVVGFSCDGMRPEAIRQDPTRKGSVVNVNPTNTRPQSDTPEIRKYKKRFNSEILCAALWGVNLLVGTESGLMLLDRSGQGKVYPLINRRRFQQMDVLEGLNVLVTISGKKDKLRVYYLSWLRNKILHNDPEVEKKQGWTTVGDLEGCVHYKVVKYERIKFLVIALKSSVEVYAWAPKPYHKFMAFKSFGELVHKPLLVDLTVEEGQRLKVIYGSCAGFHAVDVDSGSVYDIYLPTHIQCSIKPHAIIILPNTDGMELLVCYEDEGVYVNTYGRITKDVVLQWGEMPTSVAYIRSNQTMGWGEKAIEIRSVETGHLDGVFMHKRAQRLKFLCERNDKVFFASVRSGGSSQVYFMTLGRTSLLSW

MDA-MB-435 [3] = test: Induction of apoptosis in human MDA-MB-435 cells assessed as alterations in stress action fibre aggregation at 5 uM after 20 hrs by Hoechst 33342 staining-based […] microscopy; assay type: functional, cell-based
Procedure, shortened: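 MDA-MB-435 cells were grown for 24 h, then treated with or without 5 μM compound for 20 h. Cells were fixed for 20 min and permeabilised with 0.2% Triton X-100 for 4 min at room temperature. Actin was stained with a mouse anti-actin antibody and an Alexa Fluor 568 anti-mouse antibody, each for 1 h at RT. Nuclei were counterstained with Hoechst 33342, and cells were imaged by confocal microscopy.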

MDA-MB-435 [4] = test: Cell cycle arrest in human MDA-MB-435 cells assessed as accumulation at subG1 phase at 5 uM after 48 hrs by propidium iodide staining-based FACS analysis (reference value: 0.1%); assay type: functional
BT-549 = test: Cytotoxicity against human BT549 cells after 48 hrs by SRB assay; assay type: functional; conditions: BT-549, 48 h
Procedure, shortened: (§2)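 NCI-60 five-dose testing, 100 to 0.01 µM, under a 48 h continuous-exposure protocol. Growth estimated by SRB protein assay, read spectrophotometrically against untreated controls; IC50 derived from the dose-response.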

MDA-MB-231 = test: Cytotoxicity against human MDA-MB-231 cells after 48 hrs by SRB assay; assay type: functional; conditions: MDA-MB-231, 48 h
Procedure, shortened: (§3)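 NCI-60 five-dose screen: cells exposed continuously for 48 h across 100 to 0.01 µM. Growth or viability estimated by sulforhodamine B protein staining, read spectrophotometrically against untreated controls; IC50 taken from the dose-response.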

DU-145 = test: Cytotoxicity against human DU145 cells after 48 hrs by SRB assay; assay type: functional; conditions: DU-145, 48 h; procedure, shortened: as §2
[5] = Cytotoxicity against human UO31 cells after 48 hrs by SRB assay; assay type: functional; conditions: UO-31, 48 h
Procedure, shortened: (§4)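 NCI-60 five-dose mode on the full human tumour line panel. Concentrations ran from 100 to 0.01 µM with 48 h continuous exposure. Growth was estimated by SRB protein staining against untreated controls, and IC50 values were derived from the dose–response.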

TK-10 = test: Cytotoxicity against human TK10 cells after 48 hrs by SRB assay; assay type: functional; conditions: TK-10, 48 h; procedure, shortened: as §4
A498 = test: Cytotoxicity against human A498 cells after 48 hrs by SRB assay; assay type: functional; conditions: A498, 48 h; procedure, shortened: as §2
786-0 = test: Cytotoxicity against human […] cells after 48 hrs by SRB assay; assay type: functional; conditions: 786-0, 48 h; procedure, shortened: as §2
[6] = Cytotoxicity against human NCI-ADR-RES cells after 48 hrs by SRB assay; assay type: functional; procedure, shortened: as §3
SK-OV-3 = test: Cytotoxicity against human SKOV3 cells after 48 hrs by SRB assay; assay type: functional; conditions: SK-OV-3, 48 h; procedure, shortened: as §4
[7] = Cytotoxicity against human OVCAR5 cells after 48 hrs by SRB assay; assay type: functional; conditions: OVCAR-5, 48 h; procedure, shortened: as §3
SK-MEL-2 = test: Cytotoxicity against human SK-MEL-2 cells after 48 hrs by SRB assay; assay type: functional; conditions: SK-MEL-2, 48 h; procedure, shortened: as §3
MDA-MB-435 [8] = test: Cytotoxicity against human MDA-MB-435 cells after 48 hrs by SRB assay; assay type: functional, cell-based; conditions: MDA-MB-435, 48 h; procedure, shortened: as §3
M14 = test: Cytotoxicity against human M14 cells after 48 hrs by SRB assay; assay type: functional; conditions: M14, 48 h; procedure, shortened: as §2
Malme-3M = test: Cytotoxicity against human MALME-3M cells after 48 hrs by SRB assay; assay type: functional; procedure, shortened: as §2
U-251 = test: Cytotoxicity against human U251 cells after 48 hrs by SRB assay; assay type: functional; conditions: U-251, 48 h; procedure, shortened: as §4
LOX IMVI = test: Cytotoxicity against human LOXIMVI cells after 48 hrs by SRB assay; assay type: functional; procedure, shortened: as §2
SNB-19 = test: Cytotoxicity against human SNB19 cells after 48 hrs by SRB assay; assay type: functional; conditions: SNB-19, 48 h; procedure, shortened: as §4
HCC 2998 = test: Cytotoxicity against human HCC2998 cells after 48 hrs by SRB assay; assay type: functional; conditions: HCC 2998, 48 h; procedure, shortened: as §2
NCI-H522 = test: Cytotoxicity against human NCI-H522 cells after 48 hrs by SRB assay; assay type: functional; conditions: NCI-H522, 48 h; procedure, shortened: as §3
NCI-H23 = test: Cytotoxicity against human NCI-H23 cells after 48 hrs by SRB assay; assay type: functional; conditions: NCI-H23, 48 h; procedure, shortened: as §3
NCI-H322M = test: Cytotoxicity against human NCI-H322M cells after 48 hrs by SRB assay; assay type: functional; procedure, shortened: as §3
HOP-62 = test: Cytotoxicity against human HOP62 cells after 48 hrs by SRB assay; assay type: functional; conditions: HOP-62, 48 h; procedure, shortened: as §2
SR = test: Cytotoxicity against human SR cells after 48 hrs by SRB assay; assay type: functional; procedure, shortened: as §4
HL-60(TB) = test: Cytotoxicity against human HL-60(TB) cells after 48 hrs by SRB assay; assay type: functional; conditions: HL-60, 48 h
Procedure, shortened: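 NCI-60 human tumour cell line panel; continuous 48 h exposure to five concentrations from 100 to 0.01 µM. Cell growth was read spectrophotometrically by sulforhodamine B protein staining against untreated controls, and […] was taken from the dose–response.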

[9] = read-out: LC50 (the source's name)

SMILES: C[C@@H]1NC(c2ccc(Br)cc2)=Nc2nc3ccccn3c2C1=O
- inhibition [1]: inactive
- inhibition [2]: 50%
- Activity (MDA-MB-435 [3]): Active
- Activity (MDA-MB-435 [4]): 8.6%
- GI50 (BT-549): 5.49 µM
- TGI (BT-549): > 100 µM
- CC50 (BT-549; [9]): > 100 µM
- GI50 (MDA-MB-231): 6.08 µM
- TGI (MDA-MB-231): > 100 µM
- CC50 (MDA-MB-231; [9]): > 100 µM
- GI50 (DU-145): 23.2 µM
- TGI (DU-145): > 100 µM
- CC50 (DU-145; [9]): > 100 µM
- GI50 [5]: 8.11 µM
- TGI [5]: > 100 µM
- CC50 [5, 9]: > 100 µM
- GI50 (TK-10): 21 µM
- TGI (TK-10): > 100 µM
- CC50 (TK-10; [9]): > 100 µM
- GI50 (A498): 3.26 µM
- TGI (A498): 38.2 µM
- CC50 (A498; [9]): > 100 µM
- GI50 (786-0): 28.3 µM
- TGI (786-0): > 100 µM
- CC50 (786-0; [9]): > 100 µM
- GI50 [6]: 7.45 µM
- TGI [6]: > 100 µM
- CC50 [6, 9]: > 100 µM
- GI50 (SK-OV-3): 4.41 µM
- TGI (SK-OV-3): > 100 µM
- CC50 (SK-OV-3; [9]): > 100 µM
- GI50 [7]: 23.5 µM
- TGI [7]: > 100 µM
- CC50 [7, 9]: > 100 µM
- GI50 (SK-MEL-2): 15.7 µM
- TGI (SK-MEL-2): > 100 µM
- CC50 (SK-MEL-2; [9]): > 100 µM
- GI50 (MDA-MB-435 [8]): 1.33 µM
- IC50 (MDA-MB-435 [8]): 1.3 µM
- LC50 (MDA-MB-435 [8]): > 100 µM
- TGI (MDA-MB-435 [8]): 7.1 µM
- GI50 (M14): 3.2 µM
- TGI (M14): 48.2 µM
- CC50 (M14; [9]): > 100 µM
- GI50 (Malme-3M): 15.2 µM
- TGI (Malme-3M): > 100 µM
- CC50 (Malme-3M; [9]): > 100 µM
- GI50 (U-251): 6.64 µM
- TGI (U-251): > 100 µM
- CC50 (U-251; [9]): > 100 µM
- GI50 (LOX IMVI): 6.34 µM
- TGI (LOX IMVI): > 100 µM
- CC50 (LOX IMVI; [9]): > 100 µM
- GI50 (SNB-19): 7.45 µM
- TGI (SNB-19): > 100 µM
- CC50 (SNB-19; [9]): > 100 µM
- GI50 (HCC 2998): 21.9 µM
- TGI (HCC 2998): > 100 µM
- CC50 (HCC 2998; [9]): > 100 µM
- GI50 (NCI-H522): 3.23 µM
- TGI (NCI-H522): 18.4 µM
- CC50 (NCI-H522; [9]): > 100 µM
- GI50 (NCI-H23): 25.4 µM
- TGI (NCI-H23): > 100 µM
- CC50 (NCI-H23; [9]): > 100 µM
- GI50 (NCI-H322M): 23.6 µM
- TGI (NCI-H322M): > 100 µM
- CC50 (NCI-H322M; [9]): > 100 µM
- GI50 (HOP-62): 5.75 µM
- TGI (HOP-62): > 100 µM
- CC50 (HOP-62; [9]): > 100 µM
- GI50 (SR): 2.42 µM
- TGI (SR): > 100 µM
- CC50 (SR; [9]): > 100 µM
- GI50 (HL-60(TB)): 6.49 µM
- TGI (HL-60(TB)): > 100 µM
- CC50 (HL-60(TB); [9]): > 100 µM
